Data: ChEMBL document CHEMBL4680177, “Novel distamycin analogues that block the cell cycle of African trypanosomes with high selectivity and potency” (Eur J Med Chem, 2020)
pEC50: −log10 of the molar value. Activity calls are given as the source filed them. The rule behind the calls is not given here.

Key:
J774 [1] = assay: Cytotoxicity against mouse J774 cells assessed as reduction in cell viability at 120 uM after 24 hrs by WST-1 assay; type: cell-based; conditions: j774, 24 h
In short: (§1)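 J774 murine macrophages in DMEM with 10% FBS, 37 °C, 5% CO2. Exposed 24 h to a 6-point compound series, in triplicate, up to 120 µM with DMSO 1% v/v. Viability read with WST-1 reagent relative to DMSO control and EC50 taken from nonlinear fit. The selectivity index is the macrophage EC50 divided by the trypanosome EC50.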

[2] = system: Trypanosoma brucei brucei; assay: Antitrypanosomal activity against bloodstream form Trypanosoma brucei brucei 427 […] assessed as cell viability upto 60 uM after 48 hrs by propidium iodide staining based flow cytometric analysis; type: functional, organism-based; conditions: dose microM <=60, time 48.0 hrs
In short: (§2)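 Viability of bloodstream T. b. brucei 427 redox-reporter line under lower-density conditions: 1.2×10^4 parasites/mL seeded, 48 h exposure, compound tested up to 60 µM. Nifurtimox included as positive control. Viability read by PI exclusion on flow cytometry.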

[3] = system: Trypanosoma brucei brucei; assay: Antitrypanosomal activity against bloodstream form Trypanosoma brucei brucei 427 […] assessed as cell viability at 5 uM after 24 hrs by propidium iodide staining based flow cytometric analysis relative to control; type: functional
In short: (§3)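 Bloodstream T. b. brucei 427 expressing hGrx1-roGFP2 (line 449_Grx-roGFP2), grown in HMI-9 with 10% FBS, 37 °C, 5% CO2. Biosensor induced with oxytetracycline (1 µg/mL final). Exponential-phase cells seeded at 5×10^5/mL and exposed 24 h to a single 5 µM screen, or to 0.0001–120 µM for EC50. DMSO ≤1% v/v. Viability read by PI exclusion on flow cytometry, expressed relative to DMSO control. EC50 from nonlinear fit; ≥3 replicates, S.D.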

J774 [4] = assay: Cytotoxicity against mouse J774 cells assessed as reduction in cell viability >120 uM after 24 hrs by WST-1 assay; type: cell-based; conditions: j774, 24 h; in short: as §1
[5] = Selectivity index, ratio of EC50 for cytotoxicity against mouse J774 cells to EC50 for antitrypanosomal activity against bloodstream form Trypanosoma brucei brucei 427; type: toxicity, cell-based; conditions: read-out: Ratio EC50; in short: as §1
[6] = system: Trypanosoma brucei brucei; assay: Antitrypanosomal activity against bloodstream form Trypanosoma brucei brucei 427 […] assessed as cell viability after 24 hrs by propidium iodide staining based flow cytometric analysis; type: functional, organism-based; conditions: Trypanosoma brucei, 427, 24 h; in short: as §3
[7] = system: Trypanosoma brucei brucei; assay: Antitrypanosomal activity against bloodstream form Trypanosoma brucei brucei 427 […] assessed as cell viability after 48 hrs by propidium iodide staining based flow cytometric analysis; type: functional, organism-based; conditions: Trypanosoma brucei, 427, 48 h; in short: as §2
J774 [8] = assay: Cytotoxicity against mouse J774 cells assessed as reduction in cell viability after 24 hrs by WST-1 assay; type: cell-based; conditions: J774, 24 h; in short: as §1
[9] = Selectivity ratio of EC50 for antitrypanosomal activity against bloodstream form Trypanosoma brucei brucei 427 assessed as cell viability after 24 hrs to antitrypanosomal activity against bloodstream form Trypanosoma brucei brucei 427 assessed as cell viability after 48 hrs; type: functional

| SMILES | Activity (J774 [1]) | Activity [3] [%] | Activity (J774 [4]) | also measured |
| --- | --- | --- | --- | --- |
| CC(=O)Nc1nc(C(=O)Nc2cc(C(=O)Nc3nc(C(=O)O)c(C(C)C)s3)n(C)c2)c(C(C)C)s1 | Non-Toxic | 113.1 | Nd(Insoluble) | Activity [2]: inactive |
| COC(=O)c1nc(NC(=O)c2cc(NC(=O)c3nc(NC(C)=O)sc3C(C)C)cn2C)sc1C(C)C | Non-Toxic | 5.4 | Nd(Insoluble) | selectivity ratio [5]: > 145; pEC50 [6]: 6.08 |
| CCOC(=O)c1csc(NC(=O)c2cc([N+](=O)[O-])cn2C)n1 |  | 120.5 |  |  |
| Cc1ccc(C(=O)Nc2ccc(S(=O)(=O)O)c3cc(S(=O)(=O)O)cc(S(=O)(=O)O)c23)cc1NC(=O)c1cccc(NC(=O)Nc2cccc(C(=O)Nc3cc(C(=O)Nc4ccc(S(=O)(=O)O)c5cc(S(=O)(=O)O)cc(S(=O)(=O)O)c45)ccc3C)c2)c1 [SURAMIN] |  |  |  | pEC50 [6]: 7.11 |
| CCOC(=O)c1csc(NC(=O)c2csc(NC(=O)c3csc(NC(=O)OC(C)(C)C)n3)n2)n1 |  |  |  | pEC50 [7]: 7.24; pEC50 (J774 [8]): 5.30; Ratio EC50 [9]: 5 |
| CC(C)c1sc(NC(=O)c2cc(NC(=O)c3nc(NC(=O)OC(C)(C)C)sc3C(C)C)cn2C)nc1C(=O)O | Non-Toxic | 48.5 | Nd(Insoluble) |  |
| COC(=O)c1nc(NC(=O)c2cc([N+](=O)[O-])cn2C)sc1C(C)C |  | 105.6 |  |  |
